Measurements as given in the RNAGym collection of RNA variant scans (doi:10.1038/nmeth.2970).

B1: NELF-E aptamer (parent)
chain: CCCAACGACUGCCGAGCGAGAUUACGCUUGAGCGCCCCACUGAGGAUGCCCACGGGCGAUUGGGGCACGG

Variants of: B1
Assay: HiTS-RAP
Settings: with NELF-E (Drosophila)
Outline: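 Aptamer DNA templates carrying a T7 promoter and ter site were sequenced on an Illumina GAIIx flowcell, then transcribed in situ by T7 RNA polymerase and halted by GST-Tus (30 minutes, 37°C). Clusters were imaged after 30-minute room-temperature equilibration with NELF-E-mOrange at 0.064 to 1000 nM in HEPES binding buffer, and only the first binding curve was used. Intensities were normalised to sequencing intensity and averaged per sequence. Kd came from weighted Hill fits, keeping fits with variance below 1,000,000.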

CCCAACGACUGCCGAGCGAGAUGACGCUUGAUCGCCCCACUGAGGAUGCCCACGGGCGAUUGGGGCACGG [U23G G32U] and CCCAACGACUGCCGAGCGAGAUGACGCUUGAACGCCCCACUGAGGAUGCCCACGGGCGAUUGGGGCACGG [U23G G32A] are within 1.5-fold of each other in Kd: 6.92 nM for the first, 5.52 nM for the second.

CCCAACGACUGCCGAGCGAGAUUGCGCUUGAGCGCUCCACUGAGGAUGCCCACGGGCGAUUGGGGCACGG [A24G C36U] and CCCAACGACUGCCGAGCGAGAUUGCGCUUGAGCGCGCCACUGAGGAUGCCCACGGGCGAUUGGGGCACGG [A24G C36G] are within 1.5-fold of each other in Kd: 6.95 nM for the first, 8.51 nM for the second.

Compared with CCCAACGACUGCCGAGCGAGAUUGCGCUUGAGCGCCCUACUGAGGAUGCCCACGGGCGAUUGGGGCACGG [A24G C38U], CCCAACGACUGCCGAGCGAGAUGACGCUUGAGCGCCCCACUGAGGAUGCCCACGGGCGAUUGGGACACGG [U23G G65A] is 1.7-fold lower in Kd: 8.33 nM for the first, 4.87 nM for the second.

CCCAACGACUGCCGAGCGAGAUGACGCUUGAGCGCCCCACUGAGGAUGCCCACGGGCGAUUGGGUCACGG [U23G G65U] and CCCAACGACUGCCGAGCGAGAUUGCGCUUGAGCGUCCCACUGAGGAUGCCCACGGGCGAUUGGGGCACGG [A24G C35U] are within 1.5-fold of each other in Kd: 6.65 nM for the first, 9.45 nM for the second.

CCCAACGACUGCCGAGCGAGAUGACGCUUGAGCUCCCCACUGAGGAUGCCCACGGGCGAUUGGGGCACGG [U23G G34U] and CCCAACGACUGCCGAGCGAGAUGACGCUUGAGCACCCCACUGAGGAUGCCCACGGGCGAUUGGGGCACGG [U23G G34A] are within 1.5-fold of each other in Kd: 5.63 nM for the first, 7.56 nM for the second.

CCCAACGACUGCCGAGCGAGAUUGCGCUUGAGCGCCCCACUGAGGAUGCCCAGGGGCGAUUGGGGCACGG [A24G C53G] and CCCAACGACUGCCGAGCGAGAUUGUGCUUGAGCGCCCCACUGAGGAUGCCCACGGGCGAUUGGGGCACGG [A24G C25U] are within 1.5-fold of each other in Kd: 7.46 nM for the first, 6.02 nM for the second.

CCCAACGACUGCCGAGCGAGAUUGCGCUUGGGCGCCCCACUGAGGAUGCCCACGGGCGAUUGGGGCACGG [A24G A31G] and CCCAACGACUGCCGAGCGAGAUUGCGCUUGUGCGCCCCACUGAGGAUGCCCACGGGCGAUUGGGGCACGG [A24G A31U] are within 1.5-fold of each other in Kd: 6.54 nM for the first, 6.88 nM for the second.

CCCAACGACUGCCGAGCGAGAUGACGCUUGAGCGCCCCACUGAGGAUACCCACGGGCGAUUGGGGCACGG [U23G G48A] and CCCAACGACUGCCGAGCGAGAUGACGCUUGAGCGCCCCACUGAGGAUUCCCACGGGCGAUUGGGGCACGG [U23G G48U] are within 1.5-fold of each other in Kd: 11 nM for the first, 7.64 nM for the second.

CCCAACGACUGCCGAGCGAGAUGACGCGUGAGCGCCCCACUGAGGAUGCCCACGGGCGAUUGGGGCACGG [U23G U28G] and CCCAACGACUGCCGAGCGAGAUGACGCCUGAGCGCCCCACUGAGGAUGCCCACGGGCGAUUGGGGCACGG [U23G U28C] are within 1.5-fold of each other in Kd: 7.22 nM for the first, 9 nM for the second.

Compared with CCCAACGACUGCCGAGCGAGAUGACGCAUGAGCGCCCCACUGAGGAUGCCCACGGGCGAUUGGGGCACGG [U23G U28A], CCCAACGACUGCCGAGCGAGAUGACGCUUGAGCGCCCCACUGAGGAUGCCCACGGGCUAUUGGGGCACGG [U23G G58U] is 3-fold higher in Kd: 5.01 nM for the first, 15.1 nM for the second. The first binds more tightly here.

Going from CCCAACGACUGCCGAGCGAGAUGACGCUUGAGCGCCCCACUGAGGAUGCCCACGGGCGAUUGAGGCACGG [U23G G63A] to CCCAACGACUGCCGAGCGAGAUGACGCUUGAGCGCCCCACUGAGGAUGCCCACGGGCGAUUGUGGCACGG [U23G G63U], the Kd falls from 20.3 nM to 12.9 nM (1.6-fold).

Going from CCCAACGACUGCCGAGCGAGAUGACGCUUGAGCGCCCCACUGAGGAUGCCCACGGGCGAUGGGGGCACGG [U23G U61G] to CCCAACGACUGCCGAGCGAGAUGACGCUUGAGCGCCCCACUGAGGAUGCCCACGGGCGAUAGGGGCACGG [U23G U61A], the Kd rises from 6.91 nM to 31 nM (4.5-fold).

First: CCCAACGACUGCCGAGCGAGAUGACGCUUGAGCGCCCCACUGAGGAUGCCCACGGGCGAUCGGGGCACGG [U23G U61C]
Second: CCCAACGACUGCCGAGCGAGAUGACGCUUGAGCGCCCCACUGAGGAAGCCCACGGGCGAUUGGGGCACGG [U23G U47A]
The Kd of the first is 5-fold higher: 67.8 nM for the first, 13.5 nM for the second. The second binds more tightly here.

CCCAACGACUGCCGAGCGAGAUGACGCUUGAGCGCCCCACUGAGGAGGCCCACGGGCGAUUGGGGCACGG [U23G U47G] and CCCAACGACUGCCGAGCGAGAUUGCGCUUGAGGGCCCCACUGAGGAUGCCCACGGGCGAUUGGGGCACGG [A24G C33G] are within 1.5-fold of each other in Kd: 6.6 nM for the first, 8.38 nM for the second.

Going from CCCAACGACUGCCGAGCGAGAUUGCGCUUGAGUGCCCCACUGAGGAUGCCCACGGGCGAUUGGGGCACGG [A24G C33U] to CCCAACGACUGCCGAGCGAGAUUGCGCUUGAGCGCCUCACUGAGGAUGCCCACGGGCGAUUGGGGCACGG [A24G C37U], the Kd rises from 5.71 nM to 15.3 nM (2.7-fold).

CCCAACGACUGCCGAGCGAGAUUGCGCUUGAGCGCCGCACUGAGGAUGCCCACGGGCGAUUGGGGCACGG [A24G C37G] and CCCAACGACUGCCGAGCGAGAUUGCGCUUGAGCGCCACACUGAGGAUGCCCACGGGCGAUUGGGGCACGG [A24G C37A] are within 1.5-fold of each other in Kd: 7.93 nM for the first, 10.1 nM for the second.

CCCAACGACUGCCGAGCGAGAUUGCGUUUGAGCGCCCCACUGAGGAUGCCCACGGGCGAUUGGGGCACGG [A24G C27U] and CCCAACGACUGCCGAGCGAGAUUGCGCUUGAGCGCCCCACUGAGGAUGCCCACGGGCGAUUGGGGCUCGG [A24G A67U] are within 1.5-fold of each other in Kd: 6.16 nM for the first, 7.95 nM for the second.

Going from CCCAACGACUGCCGAGCGAGAUUGCGCUUGAGCGCCCCACUGAGGAUGCCCACGGGCGAUUGGGGCGCGG [A24G A67G] to CCCAACGACUGCCGAGCGAGAUUGCGCUUGAGCGCCCCACUGAGGUUGCCCACGGGCGAUUGGGGCACGG [A24G A46U], the Kd rises from 6.13 nM to 58.5 nM (9.5-fold).

CCCAACGACUGCCGAGCGAGAUUGCGCUUGAGCGCCCCACUGAGGGUGCCCACGGGCGAUUGGGGCACGG [A24G A46G] and CCCAACGACUGCCGAGCGAGAUUGCGCUUGAGCGCCCCACUGAGGAUGCUCACGGGCGAUUGGGGCACGG [A24G C50U] are within 1.5-fold of each other in Kd: 11.5 nM for the first, 9.69 nM for the second.
